ChEMBL document CHEMBL3124841, “Discovery of vinyl sulfones as a novel class of neuroprotective agents toward Parkinson's disease therapy” (J Med Chem, 2014)

Experiments:
[1] = molecular target: T1, Nuclear factor erythroid 2-related factor 2 (Mus musculus) (UniProt Q60795); assay: Induction of Nrf2-dependent HO1 protein level in mouse BV-2 cells at 20 uM after 24 hrs by sandwich ELISA; type: cell-based
T1 sequence (whole entry): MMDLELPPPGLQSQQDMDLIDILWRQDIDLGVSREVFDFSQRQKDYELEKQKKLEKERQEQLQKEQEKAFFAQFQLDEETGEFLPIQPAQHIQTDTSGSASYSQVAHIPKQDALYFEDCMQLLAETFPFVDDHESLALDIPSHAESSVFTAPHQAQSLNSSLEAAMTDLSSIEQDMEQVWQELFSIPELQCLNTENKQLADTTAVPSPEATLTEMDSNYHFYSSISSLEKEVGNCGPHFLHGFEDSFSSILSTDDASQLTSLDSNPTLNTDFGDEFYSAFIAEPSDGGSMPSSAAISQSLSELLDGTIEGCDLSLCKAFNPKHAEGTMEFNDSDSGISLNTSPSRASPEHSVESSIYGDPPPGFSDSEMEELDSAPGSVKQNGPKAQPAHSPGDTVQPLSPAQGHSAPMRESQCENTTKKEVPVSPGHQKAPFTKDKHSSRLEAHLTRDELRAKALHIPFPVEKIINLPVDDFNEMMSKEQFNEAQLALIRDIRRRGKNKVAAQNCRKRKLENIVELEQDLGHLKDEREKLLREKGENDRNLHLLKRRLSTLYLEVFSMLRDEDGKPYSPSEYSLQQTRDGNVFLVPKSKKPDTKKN
Method in brief: (§1)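 Murine BV-2 microglia in DMEM/10% FBS, 2.0 × 10⁴ cells per well, treated at 20 μM for 24 h in triplicate. Lysates in NP-40 Tris buffer (pH 8.0) diluted tenfold; HO-1 measured by sandwich ELISA with HRP-streptavidin and Amplex Red fluorescence (ex 530/em 590 nm). Expressed as % of 0.04% DMSO vehicle control ± SEM; sulforaphane 5 μM as reference.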

[2] = molecular target: T1, Nuclear factor erythroid 2-related factor 2 (Mus musculus); assay: Induction of Nrf2-dependent HO1 protein level in mouse BV-2 cells at 20 uM after 24 hrs by sandwich ELISA relative to control; type: cell-based; method in brief: as §1

Activity [1]	fold change (FC) [2]	Compound
111%		O=S(=O)(/C=C/c1ccc(F)cc1)c1ccc(Cl)cc1
153%		COc1ccc(S(=O)(=O)/C=C/c2cccc(C(F)(F)F)c2)cc1OC
256%	2.6	COc1ccccc1S(=O)(=O)/C=C/c1cccc(C(F)(F)F)c1
146%	1.5	COc1ccc(S(=O)(=O)/C=C/c2cccc(OC)c2)cc1
284%	2.8	COc1cccc(S(=O)(=O)/C=C/c2ccccc2Cl)c1
141%	1.4	COc1ccc(S(=O)(=O)/C=C/c2ccccc2N)cc1
203%	2	COc1ccc(S(=O)(=O)/C=C/c2cccc(F)c2)cc1
148%	1.5	COc1cccc(S(=O)(=O)/C=C/c2ccccc2F)c1
127%		O=S(=O)(/C=C/c1cccc(Cl)c1)c1ccc(Cl)cc1
111%	1.1	COc1cccc(S(=O)(=O)/C=C/c2cccc(Cl)c2)c1
241%		O=S(=O)(/C=C/c1ccccc1F)c1ccc(F)cc1
204%	2	COc1cccc(S(=O)(=O)/C=C/c2cccc(C(F)(F)F)c2)c1
126%	1.2	COc1ccc(S(=O)(=O)/C=C/c2ccccc2OC)cc1
141%		O=S(=O)(/C=C/c1ccc(F)cc1)c1ccc(F)cc1
160%	1.6	COc1cccc(S(=O)(=O)/C=C/c2ccc(F)cc2)c1
204%		COc1ccc(S(=O)(=O)/C=C/c2ccccc2C(F)(F)F)cc1OC
164%		COc1ccc(C(=O)/C=C/c2ccccc2C(F)(F)F)cc1
107%		O=S(=O)(/C=C/c1ccccc1F)c1ccc(Cl)cc1
154%	1.5	COc1ccc(S(=O)(=O)/C=C/c2ccc(C(F)(F)F)cc2)cc1

Activity [1]	fold change (FC) [2]	Compound
242%		O=S(=O)(/C=C/c1ccccc1C(F)(F)F)c1ccc(Cl)cc1
251%	2.5	COc1cccc(S(=O)(=O)/C=C/c2ccccc2C(F)(F)F)c1
373%	3.7	COc1ccccc1S(=O)(=O)/C=C/c1ccccc1F
111%		O=S(=O)(/C=C/c1cccc(C(F)(F)F)c1)c1ccc(Cl)cc1
248%		O=S(=O)(/C=C/c1ccccc1C(F)(F)F)c1ccc(F)cc1
158%	1.6	COc1ccc(S(=O)(=O)/C=C/c2ccccc2Cl)cc1
193%		O=S(=O)(/C=C/c1ccccc1C(F)(F)F)c1ccccc1
214%	2.1	COc1ccc(S(=O)(=O)/C=C/c2cccc(C(F)(F)F)c2)cc1
357%	3.6	COc1ccccc1S(=O)(=O)/C=C/c1ccc(C(F)(F)F)cc1
140%		O=S(=O)(/C=C/c1ccc(C(F)(F)F)cc1)c1ccc(Cl)cc1
117%		O=S(=O)(/C=C/c1ccc(Cl)cc1)c1ccc(Cl)cc1
245%	2.4	COc1ccccc1S(=O)(=O)/C=C/c1cccc(Cl)c1
136%	1.4	COc1cccc(S(=O)(=O)/C=C/c2cccc(F)c2)c1
353%	3.5	COc1ccccc1S(=O)(=O)/C=C/c1cccc(F)c1
258%	2.6	COc1ccc(S(=O)(=O)/C=C/c2ccccc2C(F)(F)F)cc1
188%		O=S(=O)(/C=C/c1cccc(C(F)(F)F)c1)c1ccccc1
228%	2.3	COc1cccc(S(=O)(=O)/C=C/c2ccc(Cl)cc2)c1
137%		O=S(=O)(/C=C/c1cccc(Cl)c1)c1ccc(F)cc1
112%		O=S(=O)(/C=C/c1ccc(Cl)cc1)c1ccc(F)cc1

Activity [1]	fold change (FC) [2]	Compound
119%		COc1ccc(S(=O)(=O)/C=C/c2ccc(C(F)(F)F)cc2)cc1OC
177%		O=S(=O)(/C=C/c1cccc(F)c1)c1ccc(F)cc1
174%	1.7	COc1ccc(S(=O)(=O)/C=C/c2ccccc2F)cc1
169%	1.7	COc1ccc(S(=O)(=O)/C=C/c2ccc(Cl)cc2)cc1
177%	1.8	COc1ccc(S(=O)(=O)/C=C/c2ccc(F)cc2)cc1
169%		O=S(=O)(/C=C/c1ccccc1Cl)c1ccc(Cl)cc1
134%		COc1ccc([S+]([O-])/C=C/c2ccccc2C(F)(F)F)cc1 (stereo not drawn)
125%		O=S(=O)(/C=C/c1ccc(C(F)(F)F)cc1)c1ccc(F)cc1
225%		O=S(=O)(/C=C/c1ccccc1Cl)c1ccc(F)cc1
212%	2.1	COc1ccc(S(=O)(=O)/C=C/c2ccccc2OC(F)(F)F)cc1
105%		O=S(=O)(/C=C/c1cccc(F)c1)c1ccc(Cl)cc1
133%	1.3	COc1ccc(/C=C/S(=O)(=O)c2ccc(OC)cc2)cc1
259%	2.6	COc1ccccc1S(=O)(=O)/C=C/c1ccc(F)cc1
328%	3.3	COc1ccccc1S(=O)(=O)/C=C/c1ccccc1C(F)(F)F
125%	1.2	COc1ccc(S(=O)(=O)/C=C/c2cccc(Cl)c2)cc1
330%	3.3	COc1ccccc1S(=O)(=O)/C=C/c1ccc(Cl)cc1
148%	1.5	COc1cccc(S(=O)(=O)/C=C/c2ccc(C(F)(F)F)cc2)c1
158%		O=S(=O)(/C=C/c1cccc(C(F)(F)F)c1)c1ccc(F)cc1
155%		O=S(=O)(/C=C/c1ccc(C(F)(F)F)cc1)c1ccccc1
